Measurements from different studies.
Protocols differ between the studies behind these lines.
Target: Activin receptor type-1 (ACVR1, Homo sapiens, UniProt Q04771)
One construct used (Q04771 21-509): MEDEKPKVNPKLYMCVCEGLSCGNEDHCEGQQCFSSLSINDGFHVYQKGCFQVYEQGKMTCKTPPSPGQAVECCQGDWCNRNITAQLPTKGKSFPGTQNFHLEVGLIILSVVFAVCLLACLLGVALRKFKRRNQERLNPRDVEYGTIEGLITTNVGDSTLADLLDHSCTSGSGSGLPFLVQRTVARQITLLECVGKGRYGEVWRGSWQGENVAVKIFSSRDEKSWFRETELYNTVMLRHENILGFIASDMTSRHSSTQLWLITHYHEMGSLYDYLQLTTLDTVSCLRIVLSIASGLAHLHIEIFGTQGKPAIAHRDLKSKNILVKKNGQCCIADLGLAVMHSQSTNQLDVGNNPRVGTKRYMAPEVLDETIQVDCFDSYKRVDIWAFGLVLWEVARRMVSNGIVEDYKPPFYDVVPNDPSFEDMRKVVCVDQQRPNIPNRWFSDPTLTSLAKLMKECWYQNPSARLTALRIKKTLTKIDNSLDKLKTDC

COCCOc1nc(-c2ccc(Cl)nc2)nc2c1CN(C(=O)c1ncn3ccccc13)CC2  remaining binding (cell-free assay; competition with immobilised ligand; 0.1 µM): 100%
c1cnn2ncc(-c3ccnc(N4CCC45COC5)n3)c2c1  remaining binding (binding; 1 µM): 64%
C[C@@]1(Cc2ccc(C#N)cc2)C(=O)N(c2cc(Cl)cc(Cl)c2)c2ncc(C(=O)NC3(c4nc(C5CCC5)no4)CC3)n21  remaining binding (cell-free assay; competition with immobilised ligand; 1 µM): 89%
C[C@@H]1CCN(c2nccc(-c3cnn4ncccc34)n2)C1  remaining binding (binding; 1 µM): 100%
Cc1nccc(COC(=O)N2C[C@@H]3[C@@H](CNC(=O)c4ccc5[nH]nnc5c4)[C@@H]3C2)n1  remaining binding (cell-free assay; competition with immobilised ligand; 1 µM): 95%
CN(C)c1nccc(-c2cnn3ncccc23)n1  remaining binding (binding; 1 µM): 90%
O=C(Nc1c[nH]nc1C(=O)NC1CCNCC1)c1cc(F)cc(F)c1  remaining binding (binding; competition with immobilised ligand; 1 µM): 100%
COc1ncc2cc3ccccc3nc2c1C#N  remaining binding (cell-free assay; competition with immobilised ligand; 5 µM): 100%
c1cncc(-c2cccc(Nc3nccc(NC4CCCCC4)n3)c2)c1  remaining binding (binding; competition with immobilised ligand; 10 µM): 15%
O=C(NCCCN1CCOCC1)c1ccc(Nc2ncc(Cl)c(-c3ccc(Cl)s3)n2)cc1  remaining binding (binding; competition with immobilised ligand; 1 µM): 78%
FC(F)(F)c1ccc2c(c1)nc(-c1cccnc1)n2C1CC1  remaining binding (cell-free assay; competition with immobilised ligand; 1 µM): 100%
N[C@H]1CCN(c2nccc(-c3cnn4ncccc34)n2)C1  remaining binding (binding; 1 µM): 85%
FC(F)(F)Oc1cccc(-c2cnc3ccc(-c4ccncc4)nn23)c1  remaining binding (cell-free assay; competition with immobilised ligand; 5 µM): 8.9%
COc1cnc(Nc2cccc(S(N)(=O)=O)c2)nc1N1CCN(c2ccccc2)CC1  remaining binding (binding; competition with immobilised ligand; 1 µM): 100%
CN(C)c1ncc(F)c(-c2cnn3ncccc23)n1  remaining binding (binding; 1 µM): 79%
O=C(O)[C@@H]1[C@@H](Cn2nnc3ccccc3c2=O)CC[C@H]1C(=O)c1ccc(OCCC2CCOCC2)cc1  remaining binding (cell-free assay; competition with immobilised ligand; 1 µM): 100%
O=C(NCCCN1CCOCC1)c1ccc(Nc2nccc(-c3cc4ccccc4s3)n2)cc1  remaining binding (binding; competition with immobilised ligand; 1 µM): 14%
CN(C)c1nccc(-c2cnc3ncccn23)n1  remaining binding (binding; 1 µM): 88%
CCN1CCN(Cc2ccc(C(=O)Nc3ccc(C)c(Oc4ccc5c(c4)CC(=O)N5)c3)cc2C(F)(F)F)CC1  remaining binding (binding; competition with immobilised ligand; 1 µM): 100%
COc1ccc2c(O[C@@H]3C[C@H]4C(=O)N[C@]5(C(=O)O)CC5/C=C\CCCCC[C@H](NC(=O)OC5CCCC5)C(=O)N4C3)cc(-c3csc(NC(=O)C(C)C)n3)nc2c1C (stereo partly drawn)  remaining binding (cell-free assay; competition with immobilised ligand; 1 µM): 100%
Cc1cnc(Nc2ccc(C(=O)N3CCC(N4CCCC4)CC3)cc2)nc1-c1cc2ccccc2s1  remaining binding (binding; competition with immobilised ligand; 1 µM): 72%
